Experimental data as given in ChEMBL document CHEMBL1158697, “Synthesis and biological evaluation of a natural ester sintenin and its synthetic analogues” (J Nat Prod, 2005).

Legend:
[1] = tested on: PC-3; assay: Cytotoxicity against human PC3 cells after 72 hrs by MTT assay; assay type: functional, cell-based; details: PC-3, 72 h
How it was run: (§1)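 Cells allowed to attach as monolayers, then exposed to compounds at various concentrations in culture medium for 72 h; controls got deionized water (compound stock solvent). MTT added ([…]) for 3 h, supernatant removed, cells dissolved in DMSO, absorbance at 570 nm. CC50 = concentration reducing MTT signal 50% versus untreated controls.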

[2] = Cytotoxicity against human Bel7404 cells after 72 hrs by MTT assay; assay type: functional, cell-based; details: BEL-7404, 72 h; how it was run: as §1
[3] = tested on: KB; assay: Cytotoxicity against human KB cells after 72 hrs by MTT assay; assay type: functional, cell-based; how it was run: as §1
[4] = tested on: HeLa; assay: Cytotoxicity against human HeLa cells after 72 hrs by MTT assay; assay type: functional, cell-based; how it was run: as §1
[5] = tested on: A549; assay: Cytotoxicity against human A549 cells after 72 hrs by MTT assay; assay type: functional, cell-based; details: A549, 72 h; how it was run: as §1
[6] = tested on: CNE; assay: Cytotoxicity against human CNE cells after 72 hrs by MTT assay; assay type: functional, cell-based; how it was run: as §1
[7] = Inhibition of alpha glucosidase
How it was run: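 α-Glucosidase (25 µL at 0.2 U/mL) with p-nitrophenyl-α-D-glucopyranoside (25 µL of 23.2 mM), sample at various concentrations, in 67 mM phosphate buffer pH 6.8. Reaction stopped with 1 M Na2CO3; p-nitrophenol release read at 405 nm. Blanks lacked enzyme; negative control had buffer instead of sample; acarbose as positive control. Percent inhibition from corrected ODs; IC50 calculated from this.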

| SMILES | IC50 [1] | IC50 [2] | IC50 [3] | IC50 [4] | IC50 [5] | IC50 [6] | IC50 [7] |
| --- | --- | --- | --- | --- | --- | --- | --- |
| COCOc1ccc(/C=C/C(=O)OC/C=C/c2ccc(OC)cc2)cc1 | 226 µM | > 100 µg/mL | > 100 µg/mL | 46 µM | > 100 µg/mL | > 100 µg/mL |  |
| O=C(/C=C/c1ccc(O)c(O)c1)OC/C=C/c1ccccc1 | 123 µM | 91 µM | 54 µM | 171 µM | 71 µM | 214 µM | 97 µM |
| COc1ccc(/C=C/COC(=O)/C=C/c2cc(OC)c(OC)c(OC)c2)cc1OC | 80 µM | 212 µM | > 100 µg/mL | 64 µM | 172 µM | > 100 µg/mL |  |
| COc1ccc(/C=C/COC(=O)/C=C/c2ccc(OC)c(OC)c2)cc1OC | 92 µM | 136 µM | 133 µM | 86.7 µM | 181 µM | > 100 µg/mL |  |
| COc1ccc(/C=C/COC(=O)/C=C/c2ccc([N+](=O)[O-])cc2)cc1OC | 212 µM | > 100 µg/mL | 165 µM | > 100 µg/mL | > 100 µg/mL | > 100 µg/mL |  |
| COc1ccc(/C=C/C(=O)OC/C=C/c2ccc(OC)c(OC)c2)cc1 | 181 µM | > 100 µg/mL | > 100 µg/mL | 167 µM | > 100 µg/mL | > 100 µg/mL |  |
| COc1cc(/C=C/COC(=O)/C=C/c2cc(OC)c(OC)c(OC)c2)cc(OC)c1OC | 189 µM | > 100 µg/mL | 206 µM | 43 µM | 180 µM | 50 µM | 110 µM |
| COCOc1ccc(/C=C/C(=O)OC/C=C/c2ccccc2)cc1OCOC | > 1000 µM | > 100 µg/mL | 202 µM | > 1000 µM | > 100 µg/mL | > 100 µg/mL |  |
| COc1ccc(CCCOC(=O)CCc2ccc(O)cc2)cc1 | 283 µM | 108 µM | 820 µM | > 100 µg/mL | 186 µM | 287 µM |  |
| COc1ccc(CCCOC(=O)CCc2cc(OC)c(OC)c(OC)c2)cc1OC | 104 µM | > 100 µg/mL | 124 µM | > 100 µg/mL | > 100 µg/mL | > 100 µg/mL |  |
| O=C(/C=C/c1ccc(O)cc1)OC/C=C/c1ccccc1 | 143 µM | > 100 µg/mL | > 100 µg/mL | 160 µM | 120 µM | 162 µM | 65 µM |
| O=C(CCc1ccc(O)c(O)c1)OCCCc1ccccc1 | 189 µM | > 100 µg/mL | 125 µM | 171 µM | 138 µM | 235 µM | 73 µM |
| COc1ccc(/C=C/COC(=O)/C=C/c2ccc(O)cc2)cc1 | 88 µM | 193 µM | 143 µM | 95 µM | 72 µM | 40 µM |  |
| C[C@H]1O[C@H](O[C@H]2[C@H](O)[C@@H](O)[C@@H](O[C@H]3[C@H](O)[C@@H](O)C(O)O[C@@H]3CO)O[C@@H]2CO)[C@H](O)[C@@H](O)[C@@H]1N[C@H]1C=C(CO)[C@@H](O)[C@H](O)[C@H]1O (stereo partly drawn) [ACARBOSE] |  |  |  |  |  |  | 680 µM |
